# From ChEMBL document CHEMBL4513216, “Probing the Open Global Health Chemical Diversity Library for Multistage-Active Starting Points for Next-Generation Antimalarials” (ACS Infect Dis, 2020)
# Experiment: Toxicity liver stage against HepG2, at 10uM
# Format: cell-based
# Set-up: test concentration 10 uM, cell line HepG2-A16-CD81EGFP
# Details: human, HepG2-A16-CD81EGFP cells; read-out: INHIBITION
# In short: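 Uninfected HepG2-A16-CD81EGFP cells, 3 × 10^3 per well, 1536-well, plated on prespotted compound at 10 μM final, parasite-free screening media added to match infected plates; puromycin 10 μM positive, DMSO 0.5% negative; run in parallel with 48 h PbLuc assay at 37 °C, 5% CO2; viability by CellTiter-Glo luminescence, normalized to controls.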
row,Structure (SMILES),cytotoxicity at 10 µM [%]
1,Cc1cc(C2CCCN2CCCc2nc3ccccc3o2)on1 (stereo unspecified),-5.58
2,Cn1nnc(NCc2ccc(OCc3ccc(Cl)cc3)cc2)n1,-2.56
3,O=C(NCCCN1CCCC1=O)c1ccc(-n2ccc3ccccc32)s1,6.69
4,O=C(O)c1cn(-c2ccccn2)c(=O)c2ccccc12,0.847
5,COc1ccc(C(=O)CNC(=O)c2nc(Cl)sc2C(C)C)cc1,-3.15
6,COCCNC(=O)NCCS(=O)(=O)N1CCN(c2cccc(C)c2)CC1,4.31
7,CCS(=O)(=O)N1CCC2(CC1)CN(C(=O)N(C)C)Cc1ccccc12,2.67
8,Cc1cccc(CN2CCCC23CCNC3)n1 (stereo unspecified),4.82
9,COc1ccc(CN2CCO[C@H]3CN(C(=O)C4CC4)CC[C@H]3C2=O)cc1,-147
10,Cc1ccc(N2CCC3(CCN(C(=O)C4CCOC4)CC3)CC2)nn1 (stereo unspecified),-0.28
11,CCN(CC)Cc1cnc2n1CCN(C1CCOC1)CC2 (stereo unspecified),-146
12,CN1CCN(Cc2cn3c(n2)CN(CC2CC2)CC3)CC1,-119
13,CCOCC1CN(Cc2ccco2)Cc2ccnn2C1 (stereo unspecified),-149
14,Cc1nc(N(C)C)nc2c1COCC21CCN(C(=O)NCC(C)C)C1 (stereo unspecified),7.63
15,O=C(CC1CC1)N1CCC2(CC1)CC(Oc1ccccc1)CO2 (stereo unspecified),-0.82
16,Cc1ccc(CN2CCC3(CC2)CC(NC(=O)c2ccccn2)CO3)o1 (stereo unspecified),3.8
17,O=C(CC1Cn2ncnc2NC1=O)Nc1ccccc1 (stereo unspecified),6.11
18,COc1ccc(C(C)Nc2nc3c(C)nn(C)c3c(=O)n2C)cc1 (stereo unspecified),1.89
19,CC(C)(C)C(=O)N1CCCc2c(cnn2-c2ccccc2)C1,7.15
20,Cc1nccn1-c1ccc(CN2CC3C[C@@H](O)CN3C[C@@H]2C)cc1 (stereo partly specified),6.26
21,CNc1cncc(C2CCCN2S(=O)(=O)c2ccccc2)n1 (stereo unspecified),-22
22,O=C1Nc2ccccc2CN(CC2CCCC2)C12CCNC2 (stereo unspecified),7.83
23,Cc1cnn(-c2ccc(S(=O)(=O)N(C)CC(F)F)cc2F)c1,9.75

row,Structure (SMILES),cytotoxicity at 10 µM [%]
1,CCn1cc(NC(=O)N2CCN(C(=O)Oc3ccccc3)CC2)cn1,1.1
2,CC(C(=O)N1CCCC1)S(=O)(=O)Cc1nc(C(C)(C)C)no1 (stereo unspecified),8.18
3,CC(C)(C)CC(=O)N1CCc2sccc2C1,3.61
4,COc1cc(CO)ccc1OCc1nc(C(C)C)no1,6.3
5,COC(=O)c1cccc(S(=O)(=O)Nc2ncc(C)s2)c1,0.158
6,CCCN(Cc1cnn(C)c1)S(=O)(=O)c1cccc(F)c1C#N,-9.04
7,CCC1CCCCCN1C(=O)c1ccc(N2CCC(O)CC2)cc1 (stereo unspecified),-9.77
8,Cc1ccc(-c2nnn(CCN3C(=O)CCC3=O)n2)cc1,1.33
9,COC(=O)C1CCN(C(=O)Cn2ccc(-c3ccsc3)n2)CC1,-6.58
10,COC(=O)c1ccoc1CN(C)CC(=O)NC1CC1,-1.96
11,CC(C)(C)CN(CCC#N)C(=O)Nc1cccc(N2CCNC2=O)c1,-9.86
12,COc1cc2c(nn1)CCN(Cc1noc(-c3ccccc3)n1)C2,-1.49
13,CC(C)Cn1cc(NC(=O)c2cccc(N(C)C)c2)cn1,11.8
14,CCC(C)S(=O)(=O)N(Cc1ccco1)Cc1ccccc1O (stereo unspecified),9.99
15,Cc1csc(C(C)(C)NCc2ncc(-c3ccc(F)cc3)o2)n1,8.27
16,CN(C)C(=O)c1cccc(CCNS(=O)(=O)c2ccccc2)c1,-4.12
17,NC(=O)CC1CCN(CC(O)c2ccc(Br)cc2)CC1 (stereo unspecified),-7.74
18,CCn1c(C)nnc1CN(C)C1CCN(Cc2ccon2)C1 (stereo unspecified),0.793
19,Oc1cccc(C2CN(c3nnc(C4CC4)s3)CCO2)c1 (stereo unspecified),1.07
20,O=C(CN1CCCC(Cn2cncn2)C1)Nc1cccnc1 (stereo unspecified),2.01
21,CC(C)c1cnc(CN(C)C2CCN(CCc3ccncc3)C2)o1 (stereo unspecified),-0.296
22,COCCNC(=O)C1CCCN1S(=O)(=O)c1sc(=O)[nH]c1C (stereo unspecified),2.17
23,OCC(O)CSCc1nnc(-c2ccc(Cl)cc2)o1 (stereo unspecified),10.8

row,Structure (SMILES),cytotoxicity at 10 µM [%]
1,O=C(Cc1cnn(-c2ccccc2)n1)NC1CCOCC1,-9.72
2,CCC1CN(C(=O)c2[nH]nc(C)c2Br)CCO1 (stereo unspecified),-3.22
3,O=C(NC1CCN(c2ncccn2)CC1)c1cc2c([nH]c1=O)CCC2,1.28
4,O=C(CC(F)(F)F)NC(c1ccc(Cl)cc1)c1ncon1 (stereo unspecified),2.14
5,Cc1nn(C)c(C)c1CC(C)NC(=O)NCc1ccoc1C (stereo unspecified),0.43
6,CC(=O)NCCc1ccc(S(=O)(=O)Nc2ccc(C)cc2F)s1,-5.48
7,O=C1NC(c2cnc(C3CCC3)s2)Nc2ncccc21 (stereo unspecified),0.992
8,CC1CN(Cc2ccccc2)CCCN1CCNS(C)(=O)=O (stereo unspecified),-3.72
9,CC(C)c1nc(C2CCCN(c3cnc4ccccc4n3)C2)no1 (stereo unspecified),2.11
10,CCN(C)CC1CCN(C(=O)Nc2ccc(C)cc2)C1 (stereo unspecified),2.89
11,CSC1(CNC(=O)c2cccc(-n3cccn3)c2)CCOCC1,-2.44
12,CC(NCC(F)(F)F)c1ccc(S(C)(=O)=O)c(F)c1 (stereo unspecified),1.79
13,CC(c1cccnc1)N(C)Cc1csc(-c2ccccn2)n1 (stereo unspecified),-10.4
14,Fc1ccc(CN2CCCC(Cn3cncn3)C2)c2ncccc12 (stereo unspecified),-12.4
15,Cc1cc(C)n(CC(C)CNC(=O)[C@@H](C)NC(=O)OC(C)(C)C)n1 (stereo partly specified),-4.25
16,CC(C)OCCNC(=O)C1CCC(=O)N(C2CCCC2)C1 (stereo unspecified),-12.5
17,CCCc1cncnc1N1CCC2(CCC(=O)N(CCCO)C2)CC1,2.8
18,Cc1ccc2nc(C(=O)N3C[C@@H](C(=O)O)[C@H](c4ccccc4)C3)cn2c1,5.96
19,Cc1ccc2nc(CN3CCN(C4CCCCC4)C(=O)C3)cc(O)c2c1,12.9
20,COCc1ncc(CN2CCC3(CCNC(=O)CC3)CC2)cn1,-147
21,COCCC1(CO)CCCN(Cc2ccc(C(F)(F)F)nc2)C1 (stereo unspecified),-146
22,CN(C)CC1(O)CCCN(C(=O)CCn2cc(Cl)cn2)C1 (stereo unspecified),-138
23,COc1cccc2ccc(N3CCC(O)(c4ccc(C)cn4)CC3)nc12,-0.942

row,Structure (SMILES),cytotoxicity at 10 µM [%]
1,COCC(c1ccccn1)N(C)C(=O)c1cc(-c2cccn2C)n[nH]1 (stereo unspecified),-3.39
2,COCC(=O)NCc1cc2n(n1)CCCN(Cc1ccccc1SC)C2,2.04
3,COc1cccc(Cl)c1C(C(=O)O)N1CCC(Cn2cccn2)CC1 (stereo unspecified),-12.5
4,CC(C)C1CN(c2nccc(N)n2)CCC(=O)N1Cc1ccc(F)cc1 (stereo unspecified),-5.04
5,Cc1nn(C)c2nc(N3CCNC(=O)C3C(C)C)sc12 (stereo unspecified),-10
6,COc1ccc(CCN)cc1-c1ccc(S(C)(=O)=O)cc1,-6.23
7,O=c1cc(CN2CCCCC2c2cccc(F)c2)[nH]c2ncnn12 (stereo unspecified),-3.46
8,Cc1nc2c(c(NC(C)c3nnn[nH]3)n1)Cc1ccccc1OC2 (stereo unspecified),1.07
9,CCOC(=O)c1n[nH]cc1CN1CCOC(Cc2ccc(F)cc2)C1 (stereo unspecified),-3.92
10,CC(=O)C1(c2ccccc2)CCN(C(=O)C2CNCCO2)CC1 (stereo unspecified),-3.73
11,O=C(c1cncc(N2CCCC3(CCNCC3)CC2)n1)N1CCCCC1,-3.38
12,CC(=O)NCCNC(=O)C1(N2CCCCC2)Cc2ccccc2C1,-6.53
13,Cc1nc(O)cc(CN2CC=C(c3cnn(-c4ccccc4)c3)CC2)n1,-10.5
14,CCc1ccc2nc(NCCOCCO)cc(C)c2c1,-2.78
15,Cc1nn(C)c2ncnc(N3CCCC(OCc4ccccn4)C3)c12 (stereo unspecified),7.96
16,CCN(Cc1noc(C)n1)C(=O)CCc1scnc1C,2.13
17,COCCCN1CC2(CCCN(c3ncc4nc[nH]c4n3)C2)CCC1=O (stereo unspecified),-5.64
18,O=C(NCCc1nccs1)c1cn(CCN2CCNCC2)nn1,-4.41
19,O=C(c1ccc(-c2cnco2)cc1)N1CCC(Nc2cccnn2)CC1,-0.692
20,COc1cc(CNC2CCc3nc(C)nn3C2)cc2c1OCO2 (stereo unspecified),-11.6
21,Cc1nn(C)c(C)c1C1CCCN1C(=O)c1ccc2c(c1)OCCO2 (stereo unspecified),-10.6
22,CN(CC(N)=O)CC(=O)N1CC=C(c2ccccc2)CC1,-5.1
23,c1ccc2nc(N3CCOC(Cn4cncn4)C3)cnc2c1 (stereo unspecified),-11.5

row,Structure (SMILES),cytotoxicity at 10 µM [%]
1,CC(Cn1cccn1)NCc1csc(-c2ccsc2)n1 (stereo unspecified),-3.96
2,Cc1cnn(CC2CN(Cc3nc4ccccc4n3C)CCO2)c1 (stereo unspecified),0.338
3,c1coc(-c2nc(CN3CCn4c(nnc4C4CC4)C3)cs2)c1,-4.64
4,COc1cccc(CNC(=O)CN2CCCCC2Cn2cccn2)c1 (stereo unspecified),2.77
5,CN1CCC2(CC1)C(=O)N(c1cccnc1)c1ccc(F)cc12,3.65
6,COCCNC(=O)[C@H]1CN(Cc2scnc2C)C[C@H]2OCC[C@@H]12,-8.94
7,O=C(C1CCOCC1)N1C[C@@H]2[C@@H](C1)OCC(=O)N2Cc1ccncc1,-8.8
8,c1c2c(nn1CC1CCOCC1)C(CNC1CCOCC1)OCC2 (stereo unspecified),5.83
9,Cc1ccsc1C(=O)N1CC[C@H]2CO[C@H](CN(C)C)[C@H]2C1,2.93
10,CN(Cc1ccco1)C[C@@H]1OC[C@H]2CN(Cc3nccs3)CC[C@H]21,-5.46
11,CCn1ncc2c1C(COCC1CC1)N(Cc1cnn(C)c1)CC2 (stereo unspecified),8.98
12,O=C1CCCN1Cc1ncn2c1CN(C(=O)N1CCCC1)CCC2,-2.36
13,Cc1cccc(CN2CCc3[nH]nc(C(=O)N(C)C)c3C2)n1,-0.596
14,CN(C)C(=O)N1CCC2(CCCN(CCOc3ccccc3)C2)C1 (stereo unspecified),-0.537
15,CC(C)NC(=O)N1CC[C@H]2[C@H]1CCN2c1ncccn1,-0.155
16,Cn1cc(CN2CC[C@@H]3[C@H]2CCC(=O)N3c2ccccc2)cn1,7.42
17,Cc1cccc(CN2CCn3cc(Cn4cccn4)nc3C2)n1,3.27
18,CCc1cnc(N2C[C@@H]3C[C@H](C(=O)NC)[C@H](C2)O3)nc1,9.76
19,CCc1cnc(N2C[C@@H]3C[C@H](C(=O)N(C)C)[C@H](C2)O3)nc1,-12.1
